Compound activity deposited in PubChem BioAssay by Broad Institute.
Rows were chosen to be rich in hits. Some 2.4% of all compounds tested hit in one or more screens of this group.
PGC1a acetyl inh: lowers PGC1a acetylation signal in U2OS cells; AID 651687; AlphaScreen anti-acetyl-lysine; with virally co-expressed GCN5 acetyltransferase; 350,000 tested, 0.17% active; inhibition, % at 15.6 µM;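 active means every replicate shows inhibition of at least 40%; inconclusive means mean inhibition at least 40% but some replicate below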;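 further: 0% = neutral control wells and 100% = positive control wells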
ERAP1 inh: inhibitors of human ERAP1 aminopeptidase. recombinant ERAP1, Leu-AMC fluorescence, 60 min. AID 652197. Q9NZ08. 340,000 tested, 0.15% active. inhibition, % at 10.7 µM;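 active means mean replicate inhibition of at least 30%, or all replicates individually reaching that 30% level; inactive means mean below 30% and not every replicate reaching it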;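 further: 0% = neutral control wells and 100% = L-leucinethiol positive control wells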
Ecoli rRNA inh: inhibitors of bacterial rRNA selective over humanized ribosomes | E. coli WT GFP vs humanized-ribosome RFP mutants, fluorescence, 24 h; stronger effect = lower value; DMSO median 0, no signal -100 | GFP signal change (wild-type ribosome), % (no concentration beside the values) | 350,000 tested, 1.6% active;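 active means significant combined selectivity score with lowered wild-type GFP, culture density cut under 30%, mutant RFP and density less affected; inactive means any of these conditions unmet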
S100A4 MyoIIA: inhibitors of human S100A4 binding to myosin IIA peptide. 360,000 tested, 0.14% active. S100A4/TAMRA-MyoIIA peptide fluorescence polarization. inhibition, % at 10.7 µM. P26447. AID 652163;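 active means mean inhibition of at least 70% across replicates, with every replicate also reaching that level; inconclusive means mean inhibition reaches 70% but some replicates fall short; inactive means mean inhibition below 70%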
Target sequence (P26447 whole entry, looked up): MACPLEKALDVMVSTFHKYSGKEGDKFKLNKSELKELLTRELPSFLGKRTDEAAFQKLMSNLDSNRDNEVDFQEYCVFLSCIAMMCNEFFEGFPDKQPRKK
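incubation = readout 5 min after mixing, signal stable up to 60 min | system = S100A4 monomer protein | buffer or medium = HEPES pH 7.2 with CaCl2, KCl, NaCl, DTT, Triton | benchmarks = neutral control DMSO, positive control TFP | also added = fluorescent myosin IIA peptide, 5 nM | compound dosing = one concentration per compound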
Casp6 inh: blocks human caspase-6 cleavage activity; P55212; purified caspase-6, Z-VEID-R110 cleavage fluorescence; 350,000 tested, 0.53% active; inhibition, % at 12.5 µM;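 active means mean inhibition across replicates at least about 35%, with every replicate also reaching that limit, limit read from the data; inconclusive means only one of the two criteria met; inactive means neither criterion met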;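 further: 0% = median of neutral control wells and 100% = no fluorescence left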
Target sequence (P55212 24-179 limits assumed): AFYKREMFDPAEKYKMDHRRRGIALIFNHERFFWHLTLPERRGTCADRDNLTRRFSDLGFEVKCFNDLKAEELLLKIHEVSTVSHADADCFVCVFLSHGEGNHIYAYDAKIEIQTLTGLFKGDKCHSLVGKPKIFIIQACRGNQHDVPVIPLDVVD
Target sequence (P55212 194-293 limits assumed): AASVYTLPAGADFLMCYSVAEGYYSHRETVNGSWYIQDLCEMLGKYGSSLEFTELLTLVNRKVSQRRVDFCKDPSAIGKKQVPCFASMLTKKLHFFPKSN
ARNT TACC3 PPI: disrupts binding between human ARNT and TACC3; AlphaScreen His-ARNT PAS-B/GST-TACC3 binding, luminescence; TACC3 fragment carries E629A point mutation; Q9Y6A5; 390,000 tested, 0.66% active; inhibition, % at 9.99 µM; AID 623870;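 active means mean inhibition of replicates at least 50% and at least half of replicates each reaching 50%; inconclusive means half or more replicates reach 50% but mean below 50%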;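 further: 0% = complete ARNT plus TACC3 wells and 100% = ARNT alone without TACC3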
HepG2 tox: HepG2 cell cytotoxicity; 30 tested, under 10 active; shares compounds with Ecoli rRNA inh; HepG2 viability, ATP luminescence, 72 h; activity change, negative = cytotoxicity, unspecified at 26 µM;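 active means compounds whose fitted half-maximal signal-loss concentration is at most twice their highest valid dose; inconclusive means flat curve with 30 to 70% signal loss, or poor fit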
AID977621: growth inhibition of wild-type GFP E. coli, dose response, H69 mutant RFP, cherry-pick; shares compounds with Ecoli rRNA inh; E. coli wild-type GFP strain growth, fluorescence, 24 h; activity change, negative = inhibition at 50 µM; 1,900 tested, under 10 active;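 active means Wild-type ribosome reporter drop at least double the humanized mutant ribosome reporter drop, growth loss under a set limit; inconclusive means no clear call, values can overlap the other calls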;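 further: wild-type GFP and H69 mutant RFP strains grown together 50/50 in each well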
AID977628: growth of wild-type and h24-humanized E. coli strains – h24 mutant RFP vs wild-type GFP, cherry-pick, dose response; shares compounds with Ecoli rRNA inh; E. coli WT GFP strain growth, fluorescence, 24 h; activity change, negative = inhibition at 50 µM; 1,900 tested, under 10 active; AID 977628;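 active means compound lowering the normal-ribosome reporter at least twice as much as the humanized-ribosome reporter, growth loss under a set limit; inconclusive means no clear call, values can overlap the other calls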;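 further: wild-type GFP and h24 humanized RFP strains co-cultured 1 to 1 per well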
* = called active by the depositor; ! = not confirmed by another sample.

What do the screens show for `O=c1cc(C=NNc2ccccc2)[nH]c(=O)[nH]1`?
ERAP1 inh: 0; Ecoli rRNA inh: 3; S100A4 MyoIIA: 13; Casp6 inh: -1; ARNT TACC3 PPI: -4

What do the screens show for `O=C1c2ccccc2C(c2nnnn2Cc2ccccc2)N1Cc1cccc(F)c1` (stereo not drawn)?
Ecoli rRNA inh: -23*!; S100A4 MyoIIA: 1; Casp6 inh: 3; AID977621: -4.9; AID977628: -5.4

What do the screens show for `COCc1[nH]nc2c1C(c1ccc3c(c1)OCO3)N(c1ccc(OC)cc1)C2=O` (stereo not drawn)?
ERAP1 inh: -1; Ecoli rRNA inh: -30*; S100A4 MyoIIA: -2; Casp6 inh: 1; AID977621: 4.7; AID977628: 0.031

What do the screens show for `CCn1c(-c2cc(-c3ccc(C)cc3)nc3ccccc23)n[nH]c1=S`?
PGC1a acetyl inh: 7; ERAP1 inh: 1; Ecoli rRNA inh: -29; S100A4 MyoIIA: -3; Casp6 inh: 11; ARNT TACC3 PPI: 3

How did Cc1ccc(Cc2c(-c3ccc(C#N)cc3)nc3ccc(Br)cn23)cc1 do in these assays?
PGC1a acetyl inh: -8; ERAP1 inh: -3; Ecoli rRNA inh: -28*; S100A4 MyoIIA: -9; Casp6 inh: -3; AID977621: 9; AID977628: 2.9

How did Cc1[nH]c(=S)sc1Cc1ccc(Cl)c(Cl)c1 do in these assays?
ERAP1 inh: 6; Ecoli rRNA inh: -40*; S100A4 MyoIIA: -6; Casp6 inh: 1; HepG2 tox: 10

Results for Cc1noc(C)c1NC(=O)Nc1ccc2c(c1)C(=O)N([C@H](C)CO)C[C@@H](C)[C@@H](CN(C)C(=O)Nc1ccc3c(c1)OCO3)OCCCC[C@@H](C)O2 ?
PGC1a acetyl inh: 1; ERAP1 inh: -2; Ecoli rRNA inh: -41*; S100A4 MyoIIA: 11; Casp6 inh: 15; ARNT TACC3 PPI: 6; HepG2 tox: 18; AID977628: inconclusive

Results for O=C(Nc1ccc2nc(-c3cccnc3)[nH]c2c1)c1ccco1 ?
PGC1a acetyl inh: -8; ERAP1 inh: 6; Ecoli rRNA inh: -31*; S100A4 MyoIIA: -11; Casp6 inh: 2; ARNT TACC3 PPI: -3; AID977621: -13

How did COc1ccc(NC(=O)Nc2cccc3c2O[C@H](CN(C)S(=O)(=O)c2ccc(C)cc2)[C@H](C)CN([C@@H](C)CO)C3=O)cc1 do in these assays?
PGC1a acetyl inh: 2; ERAP1 inh: 1; Ecoli rRNA inh: -19*; S100A4 MyoIIA: 3; Casp6 inh: 3; ARNT TACC3 PPI: 10; AID977628: inconclusive

How did c1coc(CSc2ncnc3c2oc2ccccc23)c1 do in these assays?
PGC1a acetyl inh: -11; Ecoli rRNA inh: -23*; S100A4 MyoIIA: -9; Casp6 inh: 1; ARNT TACC3 PPI: -7; AID977621: -6.3; AID977628: -5.5

How did CCCCCC(=O)NNC(=S)NC(=O)c1cccc([N+](=O)[O-])c1 do in these assays?
ARNT TACC3 PPI: 26

How did CCCCCn1c(=O)[nH]c2cc(C(=O)NC3CCN(Cc4ccccc4)CC3)ccc2c1=O do in these assays?
PGC1a acetyl inh: 13; ERAP1 inh: -1; Ecoli rRNA inh: 1; S100A4 MyoIIA: 1; Casp6 inh: -6; ARNT TACC3 PPI: 33

What do the screens show for `COc1cc(/C=C2\SC(=S)N(CCC(=O)Nc3cccc(O)c3)C2=O)cc(OC)c1OC`?
PGC1a acetyl inh: 6; ERAP1 inh: 2; Ecoli rRNA inh: 2; S100A4 MyoIIA: 0; Casp6 inh: 1; ARNT TACC3 PPI: 2

How did COc1cccc(CNC(=O)CCC2CCCN(C(=O)c3cc4ccccc4o3)C2)c1 (stereo not drawn) do in these assays?
ERAP1 inh: 2; Ecoli rRNA inh: -32*; S100A4 MyoIIA: 0; Casp6 inh: 8; ARNT TACC3 PPI: 3; AID977621: -4.2

What do the screens show for `Cn1c(SCC(=O)OCc2ccccc2)nnc1-c1ccco1`?
PGC1a acetyl inh: -4; ARNT TACC3 PPI: -3

How did CC(C)CNC(=O)C1(C)CCCCCN1C(=O)c1cc2ccccc2s1 (stereo not drawn) do in these assays?
PGC1a acetyl inh: -4; ERAP1 inh: 1; Ecoli rRNA inh: -7; S100A4 MyoIIA: 0; Casp6 inh: 2

What do the screens show for `O=C(NCc1cccnc1)C1CCN(S(=O)(=O)c2cc([N+](=O)[O-])ccc2Cl)CC1`?
PGC1a acetyl inh: -12; ERAP1 inh: -3; Ecoli rRNA inh: -3.1*; S100A4 MyoIIA: 2; Casp6 inh: -5; ARNT TACC3 PPI: 5; AID977621: -8.1; AID977628: -13

Results for Cn1cc(CN2CCCC(C(=O)c3cccs3)C2)c(-c2cccc(Cl)c2)n1 (stereo not drawn) ?
PGC1a acetyl inh: -7; ERAP1 inh: -2; Ecoli rRNA inh: -25*; S100A4 MyoIIA: -2; Casp6 inh: 1; ARNT TACC3 PPI: 0; AID977621: -1.8; AID977628: -2.9

How did COc1ccc2c3c(n(C)c2c1)[C@H](CO)N(C(=O)CC1CC1)CC31CN(C(=O)C2CCC2)C1 do in these assays?
ERAP1 inh: 1; Ecoli rRNA inh: -3; S100A4 MyoIIA: 14; Casp6 inh: -2

What do the screens show for `Cc1ccc(S(=O)(=O)N2CCCCC2C(=O)N2CCN(c3ccccc3F)CC2)cc1` (stereo not drawn)?
ERAP1 inh: 0; Ecoli rRNA inh: -20*; S100A4 MyoIIA: 1; Casp6 inh: 3; ARNT TACC3 PPI: 6; AID977621: 4.2; AID977628: -12

Results for Cc1noc(C)c1NC(=O)N(C)C[C@H]1Oc2ccc(NC(=O)CCC(F)(F)F)cc2CC(=O)N([C@@H](C)CO)C[C@H]1C ?
PGC1a acetyl inh: 3; ERAP1 inh: -1; Ecoli rRNA inh: 2; S100A4 MyoIIA: 3; Casp6 inh: 2; ARNT TACC3 PPI: -7

How did C[C@@H]1CN([C@@H](C)CO)C(=O)c2cccc(NC(=O)Nc3ccc4c(c3)OCO4)c2O[C@@H]1CN(C)S(=O)(=O)c1cccs1 do in these assays?
PGC1a acetyl inh: -19; ERAP1 inh: 1; Ecoli rRNA inh: -4; S100A4 MyoIIA: 3; Casp6 inh: 0; ARNT TACC3 PPI: 11
